From PMC4975651 (Molecular cell, 2016)

How the values were obtained:
ZMYND8-PHD = assay: Peptide pull-down assay, ZMYND8-PHD alone; format: binding, human; conditions: H3 (1-21) peptide
Procedure, shortened: (§1)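 Biotinylated histone peptides were used to pull down GST-tagged ZMYND8 fragments expressed in bacteria from a GST-fusion vector. These fragments were PHD/Bromo, PHD/Bromo/PWWP, or deletion mutants of PHD/Bromo. The deletion mutants were tested against the H3 (1-21) peptide.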

[1] = system: N-terminal truncated version of ZMYND8-PBP (residue 103-426); assay: ITC, N-terminal truncated ZMYND8-PBP; format: binding, human; conditions: H3K4me0 (1-25aa)
Procedure, shortened: (§2)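 ZMYND8 PHD/Bromo/PWWP region, with its point and deletion mutants, was cloned into a bacterial GST-fusion expression vector and expressed as recombinant protein. Binding to histone H3 peptides was measured by isothermal titration calorimetry, and KD was taken from the titration.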

ZMYND8-PBP, D108A = assay: ITC, ZMYND8-PBP alanine mutant of D108; format: binding, human; conditions: H3K4me0 (1-25aa)
Procedure, shortened: as §2

[2] = system: GST-tagged ZMYND8-PB (ZMYND8-PHD/Bromo); assay: Peptide pull-down assay, GST-tagged ZMYND8-PB; format: binding, human; conditions: biotinylated peptides
Procedure, shortened: as §1

[3] = system: ZMYND8-PBP, alanine mutation of D96; assay: ITC, ZMYND8-PBP alanine mutant of D96; format: binding, human; conditions: H3K4me0 (1-25aa)
Procedure, shortened: as §2

[4] = system: ZMYND8-PBP, alanine mutation of E124; assay: ITC, ZMYND8-PBP alanine mutant of E124; format: binding, human; conditions: H3K4me0 (1-25aa)
Procedure, shortened: as §2

[5] = system: ZMYND8-PBP, alanine mutation of D104; assay: ITC, ZMYND8-PBP alanine mutant of D104; format: binding, human; conditions: H3K4me0 (1-25aa)
Procedure, shortened: as §2

ZMYND8-PBP, F109D = assay: ITC, ZMYND8-PBP F109D; format: binding, human; conditions: H3K4me0 (1-25aa), relative to ZMYND8-PBP
Procedure, shortened: as §2

[6] = system: ZMYND8-PBP, alanine mutation of D99; assay: ITC, ZMYND8-PBP alanine mutant of D99; format: binding, human; conditions: H3K4me0 (1-25aa)
Procedure, shortened: as §2

[7] = biological target: T1, ZMYND8-PHD/Bromo (ZMYND8-PB) (Homo sapiens, UniProt Q9ULU4); assay: Isothermal titration calorimetry; format: binding; conditions: ITC
T1 sequence (Q9ULU4 75-268 limits assumed): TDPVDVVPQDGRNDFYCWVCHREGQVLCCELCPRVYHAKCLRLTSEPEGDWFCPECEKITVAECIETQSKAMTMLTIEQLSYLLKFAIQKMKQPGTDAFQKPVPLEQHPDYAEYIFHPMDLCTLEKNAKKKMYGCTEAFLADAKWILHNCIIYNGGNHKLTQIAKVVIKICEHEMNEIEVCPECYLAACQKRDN
Procedure, shortened: as §2

[8] = biological target: T2, ZMYND8-PHD/Bromo/PWWP (ZMYND8-PBP) (Homo sapiens, UniProt Q9ULU4); assay: Isothermal titration calorimetry; format: binding; conditions: ITC
T2 sequence (Q9ULU4 93-426 isoform Q9ULU4-10): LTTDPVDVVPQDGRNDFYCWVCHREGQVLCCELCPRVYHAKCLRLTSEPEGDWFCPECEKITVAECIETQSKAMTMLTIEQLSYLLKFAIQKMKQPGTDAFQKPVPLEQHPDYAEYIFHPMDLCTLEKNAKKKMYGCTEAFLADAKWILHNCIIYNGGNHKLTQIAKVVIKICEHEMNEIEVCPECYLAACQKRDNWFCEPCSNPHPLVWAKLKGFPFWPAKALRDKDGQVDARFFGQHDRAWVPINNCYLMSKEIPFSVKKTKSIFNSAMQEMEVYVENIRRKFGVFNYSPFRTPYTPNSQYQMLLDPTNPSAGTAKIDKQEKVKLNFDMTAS
Procedure, shortened: as §2

H3K4me0-binding activity of truncated ZMYND8-PBP [1]: significant losses | H3K4me0-binding activity of mutant (ZMYND8-PBP, D108A): significant losses | H3K4me0-binding activity of mutant [3]: significant losses | H3K4me0-binding activity of mutant [4]: significant losses | H3K4me0-binding activity of mutant [5]: significant losses | enhancement of PBP's binding activity by F109D (ZMYND8-PBP, F109D): ~ 11 fold | H3K4me0-binding activity of mutant [6]: significant losses | Kd [7]: ~15 µM | Kd [8]: ~7.2 µM
Substance: H3K4me0: unmethylated H3K4 (H3 [1-21aa]; referred to as "H3K4me0")
interaction with ZMYND8-PHD alone (pull-down) (ZMYND8-PHD): did not interact | interaction with ZMYND8-PB (pull-down), 300 mM NaCl wash [2]: interacted
